From the RNAGym collection of RNA variant scans (doi:10.1126/science.aae0568)
Variants at the floor of the assay were thinned out.

B1: tRNA (parent)
chain: GUUCCGUUGGCGUAAUGGUAACGCGUCUCCCUCCUAAGGAGAAGACUGCGGGUUCGAGUCCCGUACGGAACG

Variants of: B1
Assay: yeast fitness relative to wild type (ratio to wild type); higher = fitter; tRNA-Arg(CCU), competitive growth, 37 C, YPD
Procedure, shortened: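 Genotype frequency changes were the basis for Darwinian fitness relative to wild type. The frequencies came from 100-nucleotide paired-end sequencing of gene amplicons from the start population and each end population of pooled yeast strains with tRNA-Arg(CCU) gene variants at the native locus. Competition ran in YPD at 37°C for 24 hours in six replicates, genotypes needed ≥ 100 starting reads, and estimates < 0.5 were set to 0.5.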

Variant | yeast fitness
GUUCCGUUCGCGUAAUGGUAACGCGUCUCCCUCCUAAGGAGAAGACUGCGGGUUCGAGUGCCGUACAGAACG | 0.572
GUUCCGUUCGCGUAAUGGUAACGCGUCUCCGUCCUAAGGAGAAGACUGCGGGUUCGAGUCCCGUACGGAACG | 0.66
GUUCCGUUCGCGUAAUGGUAACGCGUCUCCUUCCUAAGGAGAAGACUGCGGGUUCGAGUCCCGUACGGAACG | 0.676
GUUCCGUUCGCGUAAUGGUAACGCGUCUCCGUCCUAAGGCGAAGACUGCCGGUUUGAGUGCCGUACGGGACG | 0.549
GUUCCGUUCGCGUAAUGGUAACGCGUUUCCCUCCUAAGGUGAAGACUGCGGGUUCGAGUCCCGUGCGGAACG | ≤ 0.5
GUUCCGUUCACCUAAUGGUAAUGCGUCUCCCUCCUAAGGAGAAGUCUGCGGGUUCGAGUCCCGUACGGAACG | ≤ 0.5
GUUCCGUUCGCGUAAUGGUAACGCGUCUCCCUCGUAAGGAGAAGACUGCGGGUUCGAGUCUCGUAUGGAACG | 0.58
GUUCCGUUCGCGUAAUGGUAACGCGUCUCCCUCCUAAGGAGAAGACUGCGGGUUCGAGUCCCGUAAGGAACG | ≤ 0.5
GUUCCGUUCGCGUAAUGGUAACGCGUCUCCCUCCUAAGGAGAAGACUGCGGGUUCGAGUCCCGUAUGGAACG | 0.621
GUUCCGUUCGCGUAAUGGUAACGCGUCUCCCUCGUAAGGAGAAGACUGCGGAUUCAAGUCCCGUACGGAACG | ≤ 0.5
GUUCCGUUCGCGUAAUGGUAACGCGUCUCGCUCCUAAGGAGAAGACUGCGGGUUCGAGUCCCGUACGCAACG | ≤ 0.5
GUUCCGUUCGCGUAAUGGUAACGCGUCUUACUCCUAAGGAGAAGACUGCGGGUUCAAGUCCCGUACGGAACG | ≤ 0.5
GUUCCGUUCGCGUAAUGGUAACGCGUCUCCCUCCUAAGGAGAAGACUGCGGGUUCGAGUGCCGUACGGAACG | 0.53
GUUCCGUUCGCGUAAUGGUAACGCGUCUCCCUCCUAAGGAGAAGACUGCGGGUUCGAGUUCCGUACGGAACG | 0.618
GUUCCGUUCGCGUAAUGGUAACGCGUUUCCCUCCUAAGGAGAAGACCGCGGGUUUGAGUCCGGUGCGGUACG | ≤ 0.5
GUUCCGUUCGCGUAAUGGUAACGCGUCUCCCUCUUAAGGAGAAGACUGCGGGUUAGCGUCCCGUACGGAACG | ≤ 0.5
GUUCCGUUCGCGUAAUGGUAACGCGUCUCCCUCCUAAGGAGAAGACUGCGGGUUCGAGUCCUGUACCGAACG | ≤ 0.5
GUUCCGUUCGCGUAAUGGUAACGCGUGUCGCUCCUAAGGUGAAGACUGUGGGUUCGAGUCCCGUACGGAACG | ≤ 0.5
GUUCCGUUCGCGUAAUGGUAACGCGUCUCGCUCCUAAGGAGAAGACUGCGGGUUCGAGUCCCGUACGGAACG | 0.578

Variant | yeast fitness
GUUCCGUUCGCGUAAUGGUAACGCGUCUCUCUCCUAAGGAGAAGACUGCGGGUUCGAGUCCCGUACGGAACG | 0.628
GUUCCGUUCGCGUAAUGGUAACGCGUCUCACUCCUAAGGAGAAGACUGCGGGUUCGAGUCCCGUACGGAACG | 0.664
GUUCCGUUCGCGUAAUGGUAACGCGUCUCCCUCCUAAGGAGAAGACUGCGGGUUCGAGUCGCGUACGGAACG | 0.61
GUUCCGUUCGCGUAAUGGUAACGCGUCUCCCUCCUAAGGAGAAGACUGCGGGUUCGAGUCUCGUACGGAACG | 0.844
GUUCCGUUCGCGUAAUGGUAACGCGUCUCCCUCCUAAGGAGAAGACUGCGGGUUGGAGUCCCGUACGGAACG | 0.542
GUUCCGUUCGCGUAAUGGUAACGCGUCUCCCUCCUAAGGAGAAGACUGCGGGUUCGAGUCACGUACAGAACG | ≤ 0.5
GUUCCGUUCCCGUAAUGGUAACGCGUCUCCCUUCUAAGGAGAAGACUCCGGGUUGGAGUCCCGUACGGAACG | ≤ 0.5
GUUCCGUUCGCGUAAUGGUAACGCGUCUCCCUCCUAAGGAGAAGACUGUGGGUUCGAGUCCCGUACGGAACG | 0.703
GUUCCGUUCGCGUAAUGGUAACGCGUCUCCCUCCUAAGGAGAAGACUGGGGGUUCGAGUCCCGUACGGAACG | 0.63
GUUCCGUUCACCUAAUGGUAACGCGUCUCCCUCCUAAGGAGAAGUCUGCGGGUUCGAGUACCGUACGGAACG | ≤ 0.5
GUUCCGUUCGCGUAAUGGUAACGCGUCUCUCUCCUAAGGAGAAGACAGCGGGUUCGAGUCCCGUACCGAACG | 0.559
GUUCCGUUCGCGUAAUGGUAACGCGUGUCCCUCCUAAGGAGAAGACUGCGGGUUCGAGUUCCGUACGGUACG | ≤ 0.5
GUUCCGUUCGCGUAAUGGUAACGCGUCUCCGUCCUAAGGCGAAGACUGCGGGUUCGAGUCCCGUAUGGAACG | ≤ 0.5
GUUCCGUUCGCGUAAUGGUAACGCGUCUCCCUCCUAAGGAGAAGAUUCCGGGUUCGAGUCCUGUACGGAACG | ≤ 0.5
GUUCCGUUCGCGUAAUGGUAACGCGUCUCCCUCCUAAGGAGAAGAUUGUGGGUUCGAGUCCCGUACGGAACG | 0.692
GUUCCGUUCGCGUAAUGGUAACGCGUCUCGCUCCUAAGGAGAAGACUGCGGGCUCGAGUCCCGUACGGAACG | ≤ 0.5
GUUCCGUUCGCGUAAUGGUAACGCGUUUCCCUCCUAAGGAGUAGACUGCGGGUUCGAGUCCCCUACGGAACG | ≤ 0.5
GUUCCGUUCGCGUAAUGGUAACGCGUCUCCGUCCUAAGGCGAAGCCUCCGGGUUCGAGUCCCGUACGGAACG | 0.668
GUUCCGUUCGCGUAAUGGUAACGCGUCUUCCUCCUUAGGAGAAGACUGCGGGUUCGAGUCCCAUACAGAACG | ≤ 0.5
